Measurements from different studies.
Each line is one published result; the experiments were not run side by side.
Target: Myosin light chain kinase 2, skeletal/cardiac muscle (MYLK2, Homo sapiens, UniProt Q9H1R3)

O=c1[nH]c2ccccc2n1C1CCN(Cc2ccc(-c3[nH]c4cc5ncnc5cc4nc3-c3ccccc3)cc2)CC1
remaining signal (cell-free assay; 0.5 µM): 103%

Cc1nn(C)cc1-c1nc2c(N3CCN(Cc4ccc(Cl)cc4)CC3)c(Cl)cnc2[nH]1
remaining binding (binding, competition with immobilised ligand; 1 µM): 61%

Cn1cncc1[C@@](O)(COc1ccc(C#N)cc1-c1ccc(OC(F)(F)F)cc1)c1ccc(C#N)cc1
remaining binding (cell-free assay, competition with immobilised ligand; 1 µM): 100%

Cn1cc(-c2cccc(N3CCc4c(sc5c4CC(C)(C)C5)C3=O)c2CO)cc(Nc2ccncn2)c1=O
inhibition (enzyme activity, inhibitor; 1 µM): 14%

Nc1ncc(-c2nc(N3CCOCC3)nc(N3CCOCC3)n2)c(C(F)F)n1
remaining binding (binding, competition with immobilised ligand; 10 µM): 92%

CC(C)(C)c1cc(C=C(C#N)C#N)cc(Br)c1O
remaining activity (enzyme activity, inhibitor; 0.5 µM): 99.3%

COc1ncccc1-c1cnn2ccc(N3CCN(C(=O)OC(C)C)CC3)nc12
remaining binding (binding, competition with immobilised ligand; 1 µM): 89%

Cn1cc(-c2cc(F)cc(N3CCn4c(cc5c4CCCC5)C3=O)c2CO)cc(Nc2ccc(N3CCN(C4COC4)CC3)cn2)c1=O
inhibition (enzyme activity, inhibitor; 0.1 µM): 17%

COc1cc(Nc2ncc(F)c(Nc3ccc4c(n3)NC(=O)C(C)(C)O4)n2)cc(OC)c1OC
inhibition (binding, competition with immobilised ligand; 10 µM): 58%
